# Hits are enriched below; roughly 2.3% of the tested compounds scored in any of these assays.
# PAX8 reporter – inhibitors of PAX8-driven TPO luciferase reporter, primary screen, RMG-I cells, single concentration; SteadyGlo, 24 h; inhibition, % at 12.6 µM; 1.2% of 360,000 active; AID 652154, 2013;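 active means mean replicate inhibition at least 60% with every replicate also reaching 60%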;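 further: luciferase light reporting Pax8 driven TPO promoter activity; plate controls were median of neutral control wells for no effect and mitoxantrone controls for full effect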
# PfHsp90 yeast 2 – growth inhibition of PfHsp90-expressing yeast, primary screen, antimalarial PfHsp90 inhibitor project, S. cerevisiae, BacTiter-Glo luminescence, single point, set 2; AID 504621, 2011; BacTiter-Glo ATP, 48 h; yeast lacking PDR1 and PDR3 efflux regulators; inhibition, % at 9.4 µM; 0.32% of 310,000 active;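 active means every replicate shows inhibition above about 80%, whatever the replicate mean, limit read from the data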;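 further: 0% = DMSO neutral controls and 100% = 20 µM radicicol positive controls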
# HIV Env fusion – inhibitors of HIV-1 Env-driven cell-cell fusion, primary screen, HeLa-JRFL effector, CEM21 target cells, luciferase. 1.1% of 360,000 active. AID 651610, 2012. inhibition, % at 12.3 µM;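 active means mean replicate inhibition score of at least 50 and every replicate individually at or above 50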;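 further: 0% = plate neutral controls and 100% = maraviroc near 300 nM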
# Glyco luc inh – increase of ERlucT glycosylation luciferase signal, primary screen, N-linked glycosylation inhibitor project, D54 ERlucT cells, luminescence, set 2; reporter increase, % at 12.5 µM; 0.23% of 360,000 active; AID 588692, 2011; D54 ERlucT glycosylation luciferase reporter, 24 h; percent of 100 nM tunicamycin response;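 active means mean luciferase reporter signal, scaled so untreated is 0 and the glycosylation-blocking control 100, at or above a set limit in every replicate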;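 further: luciferase carries N-glycosylation sites so blocking glycosylation raises the light; 0% = median of neutral control wells and 100% = median of 100 nM tunicamycin wells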
# Rtt109 HAT inh – inhibitors of C. albicans Rtt109/Vps75 HAT, primary screen, biochemical, ThioGlo CoA-SH fluorescence, plate reader. Histone acetyltransferase RTT109 (Candida albicans (strain SC5314 / ATCC MYA-2876)), …. purified Rtt109/Vps75, 4 h. inhibition, % at 34.9 µM. 0.16% of 330,000 active;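 active means inhibition of at least 50% in every replicate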
# Target sequence (Q5AAJ8 whole entry, looked up): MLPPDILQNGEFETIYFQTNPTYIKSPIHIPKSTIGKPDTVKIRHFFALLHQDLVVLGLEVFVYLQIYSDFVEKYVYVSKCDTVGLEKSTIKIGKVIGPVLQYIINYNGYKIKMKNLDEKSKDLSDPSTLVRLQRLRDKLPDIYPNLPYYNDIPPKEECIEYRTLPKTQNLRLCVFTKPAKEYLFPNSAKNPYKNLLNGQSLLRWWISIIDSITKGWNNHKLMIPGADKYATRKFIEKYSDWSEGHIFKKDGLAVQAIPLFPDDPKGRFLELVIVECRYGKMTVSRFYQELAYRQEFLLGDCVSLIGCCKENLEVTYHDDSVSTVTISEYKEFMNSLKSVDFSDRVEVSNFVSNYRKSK
# Arrestin-AP2 inh – inhibitors of beta-arrestin/AP2 binding, primary screen, biochemical, GPCR trafficking, flow cytometry | 0.31% of 340,000 active | FITC-arrestin peptide / GST-AP2 beads; AP2 beta2 appendage carries R879A mutation | inhibition, % at 10 µM;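 active means inhibition above a set limit, near 3 SD of compounds lacking own fluorescence, cut at about 54% in these data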;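 further: plate controls were DMSO wells for no effect and 5 µM unlabelled arrestin peptide for full effect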
#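 System: GST-AP2 R879A bound to glutathione beads, E. coli-expressed. Also added: 50 nM FITC-arrestin peptide. Schedule: compound with beads 12 min RT, then probe 1 h RT. Signal: bead flow cytometry, FITC channel. Read-out basis: percent response.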
# Arr AP2 CP1 – inhibitors of arrestin peptide binding to AP2, confirmation, biochemical, cherry pick 1, flow cytometry beads | shares compounds with Arrestin-AP2 inh | GST-AP2 beads, FITC arrestin peptide binding; GST-fused beta2-adaptin appendage, R879A mutant | inhibition, % at 10 µM | 2% of 1,300 active | AID 504908, 2011;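 active means inhibition above a set limit, roughly 3 SD of non-fluorescent compound noise, cut at about 38% in these data; inactive means inhibition at or below that limit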;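 further: loss of bead fluorescence from 50 nM FITC arrestin peptide bound to appendage; 0% = negative control wells and 100% = excess unlabelled arrestin peptide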
# GST GSH counter – GST-fluorescein capture on glutathione beads, confirmation, artefact control for arrestin-AP2 inhibitor project, biochemical, cherry pick 1, flow cytometry; shares compounds with Arrestin-AP2 inh; GST-fluorescein binding to GSH beads, fluorescence, counter-screen; inhibition, % at 10 µM; 2% of 1,300 active;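 active means inhibition above 50%, about 3 SD of the inhibition seen with non-fluorescent compounds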;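 further: fluorescein maleimide labelled GST captured on 4 micron glutathione beads; higher means more loss of bead fluorescence from quenching or blocked binding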
# The depositor's hits bear a star; ? = inconclusive; / = no result given; [ ] = remark or other dose.
SMILES,PAX8 reporter,PfHsp90 yeast 2,HIV Env fusion,Glyco luc inh,Rtt109 HAT inh,Arrestin-AP2 inh,Arr AP2 CP1,GST GSH counter
O=C(NCC1(N2CCCCC2)CCCCC1)c1cccc(NS(=O)(=O)c2ccccc2)c1,6.3,-9.7,3.6,-5.9,-2.1,-6.7,/,/
O=C(c1ccc(-c2ccccc2)cc1)c1ccccc1C(=O)N1CCOCC1,/,10.9,-7.2,-1.8,7.8,-4.8,/,/
COc1cc2c(cc1NC(=O)Nc1ccc(F)cc1)oc1ccccc12,-6.5,-76.5,18.2,-4.6,-5.1,-2.5,-11.4,-7.1
O=c1cc(-c2ccccc2)oc2cc(O)c(O)c(O)c12,/,30.2,/,-9.1,8.3,29.3,/,/
COc1ccc(NC(=O)c2ccco2)cc1NC(=O)c1ccccc1[N+](=O)[O-],7.2,-0.4,-10.5,0.4,-1.9,55.4*,2.9,3.3
Oc1[nH]c2c(Cl)cc(Cl)cc2c1N=NC(=S)NCC1CCCO1 (stereo not drawn),/,-28.3,21.9,1.8,6.0,103.9*,19.8,1.2
O=C(CN1CCCCC1)NC(=O)NC1CCCC1,-45.0,-6.3,4.9,-1.8,6.0,-7.9,/,/
CCN(CC)CCN(Cc1cc2cc3c(cc2[nH]c1=O)OCCO3)C(=O)NC1CCCCC1,/,-46.1,/,5.3,4.4,4.8,7.8,-7.9
N#Cc1ccc(CSc2ccccn2)c(Cl)c1,-13.7,1.2,-23.9,-1.2,3.0,63.2*,-6.2,-7.1
COc1ccc(N2CCN(S(=O)(=O)CCNC(=O)/C=C/c3ccc4c(c3)OCO4)CC2)cc1,1.8,3.5,-4.4,-2.4,5.5,63.4*,0.3,-0.5
CNC(=S)N1CCC(NC(=O)C23CC4CC(CC(C4)C2)C3)CC1,4.1,5.7,5.6,-0.6,20.5,56.4*,3.8,-5.6
O=C(NCCN1CCCC1=O)C1CCC(=O)N(CCc2cccc(F)c2)C1 (stereo not drawn),6.9,15.9,-1.7,0.7,2.7,59.2*,-10.7,-2.0
O=C(NCC1(N2CCCCC2)CCCCC1)c1cccc(S(=O)(=O)Nc2ccc(F)cc2)c1,-7.7,6.9,-0.5,-4.4,-4.6,11.1,-5.8,-3.7
CCOC(=O)c1cnn(-c2ccc(C(C)C)cc2)c1NC(=O)C1CCC1,/,-6.6,/,-1.5,-2.9,99.4*,-3.8,0.4
O=C(CCn1c(=O)[nH]c2ccccc2c1=O)Nc1ccccc1,-20.7,-13.5,-35.4,2.3,-3.4,-13.9,-14.6,-6.7
Cc1cc(C)cc(NC(=O)Nc2cnccn2)c1,-11.5,-7.7,5.4,1.8,-26.9,7.8,-7.2,0.3
CCOC(=O)CNC(=S)N(Cc1cccs1)C1CCCC1,-30.9,31.0,14.7,0.3,-10.6,2.4,/,/
CC(OC(=O)C1CSC2(C)CCC(=O)N12)C(=O)Nc1ccc(F)cc1 (stereo not drawn),13.4,/,-6.2,0.4,-4.1,-2.9,-11.8,-8.9
O=C(Nc1ccc(F)cc1)N1C[C@@H]2[C@H](c3ccccc31)[C@H](CO)N2C(=O)Cc1ccncc1,-4.3,/,/,/,/,/,/,/
Cc1ccccc1S(=O)(=O)N1CC(=O)N2[C@H](C1)[C@H](c1ccc(C#CCC(C)C)cc1)[C@@H]2CO,41.6,/,/,/,/,/,/,/
O=C(NCCc1cccc(C(F)(F)F)c1)C1CCC(=O)N(CCc2cccc(F)c2)C1 (stereo not drawn),-9.2,-4.5,6.3,2.0,-17.5,-0.8,/,/
COc1cc(C(=O)Nn2cnnc2)ccc1OC(F)F,-13.6,-14.4,1.2,-0.4,1.5,54.0*,-7.7,-3.4
COc1ccc(N(CC(=O)NCCSCc2cccc(Cl)c2)S(C)(=O)=O)cc1Cl,15.3,-17.7,?,-1.7,-6.2,3.1,/,/
COc1ccc(S(=O)(=O)N(C)C[C@H]2Oc3ccc(NS(=O)(=O)c4cn(C)cn4)cc3C(=O)N([C@H](C)CO)C[C@@H]2C)cc1,-1.5,-0.4,-3.8[16.7 µM],0.2,-2.6,73.0*,0.2,-3.4
Cn1cnc(S(=O)(=O)N[C@@H]2CC[C@H](CC(=O)Nc3ccccc3)O[C@@H]2CO)c1,/,/,-4.0[16.7 µM],/,/,/,/,/
SMILES,PAX8 reporter,PfHsp90 yeast 2,HIV Env fusion,Glyco luc inh,Rtt109 HAT inh,Arrestin-AP2 inh,Arr AP2 CP1,GST GSH counter
CC(C)CNC(=O)c1cc(S(=O)(=O)N2CCOCC2)ccc1N1CCCC1,1.0,-12.3,3.2,0.0,-4.1,55.2*,8.9,-5.7
COc1ccc(CCNC(=O)c2cc(S(=O)(=O)N3CCOCC3)ccc2N2CCCC2)cc1OC,-13.9,22.2,-6.5,2.5,-2.0,-11.3,-11.4,2.5
O=C(Nc1ccc(Cl)cc1)Nc1cnccn1,-38.2,6.6,-18.2,1.2,4.9,9.6,16.2,4.8
CCOc1ncccc1C(=O)OCC(=O)c1c(N)n(C)c(=O)n(C)c1=O,/,-9.5,/,0.7,-4.3,4.7,-8.1,0.1
CC(=O)N(C)C[C@H]1Oc2ncc(C#CC(C)(C)O)cc2C(=O)N([C@H](C)CO)C[C@H]1C,/,/,3.0[16.7 µM],/,/,/,/,/
COc1ccc(CNC(=O)c2cccc3c(-c4ccc(F)c(F)c4)coc23)cc1OC,/,/,/,2.0,/,/,/,/
CN(C)c1cc2c(cc1NC(=O)c1ccccc1Cl)n(C)c(=O)n2C,26.8,14.0,19.2,4.4,5.7,-1.0,3.7,-13.6
Cc1cc2cc(NC(=O)c3ccco3)ccc2[nH]1,/,-7.4,/,2.5,-4.2,99.6*,-11.5,-2.0
O=C(c1ccco1)N1CCN(S(=O)(=O)c2ccc3c(c2)OCCO3)CC1,/,17.7,/,3.7,-0.7,96.3*,1.6,2.3
CCO[C@@H]1OC(C(=O)N2CCN(Cc3ccc4c(c3)OCO4)CC2)=C[C@H](C(C)(C)C)[C@H]1CCCO,-14.0,/,18.1[16.7 µM],/,/,/,/,/

# Screens as filed in PubChem.
